Hits are enriched below; roughly 1.9% of the tested compounds scored in any of these assays.
RAM network inh: inhibitors of the yeast RAM network; inhibition, % at 50 µM; S. cerevisiae dse1pr::URA3 reporter, 5-FOA growth OD615, 2 d; analog-sensitive cbk1-as2 kinase mutant strain; 190,000 compounds, 1.8% hits; AID 868;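 active = inhibition above a set limit, 3 SD over mean compound inhibition, cut at about 8.4% in these data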;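 note: 0% = DMSO-only wells with no growth and 100% = 10 µM 1-NA-PP1 full growth; inhibition rescues growth on 5-FOA so higher OD means more RAM inhibition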
NCF1 inh: blocks human p47phox regulatory protein of NADPH oxidases; P14598; p47phox/p22phox peptide binding, fluorescence polarization, 2 h; inhibition, % at 24.7 µM; 220,000 compounds, 0.53% hits; AID 1274;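 active = inhibition above about 30%, limit read from the data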;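 note: 0% = p47phox with labelled peptide and 100% = labelled peptide alone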
Target sequence (P14598 whole entry, looked up): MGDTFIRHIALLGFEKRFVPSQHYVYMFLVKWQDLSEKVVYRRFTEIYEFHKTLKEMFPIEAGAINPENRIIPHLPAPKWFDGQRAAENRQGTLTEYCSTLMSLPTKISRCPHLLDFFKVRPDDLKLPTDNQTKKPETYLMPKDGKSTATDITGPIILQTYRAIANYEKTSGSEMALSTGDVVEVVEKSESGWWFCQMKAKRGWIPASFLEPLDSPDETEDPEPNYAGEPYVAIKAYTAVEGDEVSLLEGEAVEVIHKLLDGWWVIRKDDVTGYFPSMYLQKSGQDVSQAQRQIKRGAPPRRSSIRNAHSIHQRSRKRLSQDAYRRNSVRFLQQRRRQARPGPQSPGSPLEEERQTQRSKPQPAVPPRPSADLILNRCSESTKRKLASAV
Dynein transport: dynein cargo transport inhibition; 3617.4 mouse cells, GR-EGFP nuclear translocation imaging; test concentration mostly 20 µM; stimulated with dexamethasone, 1 µM; stronger effect = lower value; z-score, hits read low; 220,000 compounds, 0.47% hits; AID 1381;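 active = plate z-score of nuclear minus cytoplasmic receptor signal below a set negative limit, without overly bright fluorescence or cell loss, cut at about -3.5 in these data, passing the limit was not always enough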;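 note: z-score of nuclear minus cytoplasmic ring GR-EGFP intensity difference per well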
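Also added – dexamethasone, 1.0 µM final · Buffer or medium – tet-free, stripped-serum medium · Schedule – induction 48 h, compound 1 h, agonist 30 min · Detection – formaldehyde fixation, Hoechst nuclear stain, 10x automated fluorescence imaging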
p-CIP stab down: compounds decreasing mouse p/CIP protein stability; F442A p/CIP-EGFP cells, EGFP fluorescence, 16 h; decrease of EGFP signal, % at 10 µM; 290,000 compounds, 0.01% hits; AID 1984;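 active = EGFP signal decrease of at least 30% at 10 µM or well 3 SD below plate mean, unless failing retest; inactive = the rest, including hits failing retest or dose response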
* marks the source's active call; other numbers are inactive results; nt = no result given.

SMILES	RAM network inh	NCF1 inh	Dynein transport	p-CIP stab down
O=C1Nc2ccccc2/C1=N/N=C/c1ccc(-c2ccc([N+](=O)[O-])cc2)o1	3	51*	-0.81	-6
O=C(/C=C/c1ccc(O)cc1)c1ccccc1	nt	-12	-1	5
C#CCOCCOCCOCCNc1nc(N2CCN(C(=O)[C@H](CCCCN)n3cc(CCCC)nn3)CC2)nc(N2CCN(C(=O)[C@H](Cc3ccc(O)cc3)n3cc(CCO)nn3)CC2)n1	1	63*	0.42	-7
CCOc1cc(/C=C(/C#N)c2ccc(F)cc2)ccc1OCc1ccc(C(=O)O)o1	6	-9	-2	-26
Cc1cc(C)n2c(=S)[nH]nc2n1	1	40*	-0.27	2
CN(Cc1c(C(=O)N2CCCCCCC2)nc2ccc(Cl)cn12)C1CCOC1 (stereo not drawn)	nt	nt	nt	-15
COc1ccc(C)cc1NC(=O)CSc1nnc(COc2ccc(Cl)cc2)n1Cc1ccco1	9.7*	-2	1.4	-4
O=C(CS(=O)(=O)c1cn(Cc2cccc(F)c2)c2ccccc12)N1CCOCC1	9.3*	-14	-0.3	-6
COc1ccc(/C=C2\CC/C(=C\c3ccc(OC)c(OC)c3)C2=O)cc1OC	11*	0	-1.2	2
CCc1nn(CCCC(=O)N2CCN(c3cccc(C)c3C)CC2)c(=O)c2cc3occc3n12	nt	nt	nt	-14
CNCc1ccccc1OCc1ccc(F)cc1	1	-1	-0.71	7
CCCCn1c(=O)c(CCC(=O)O)nc2ccccc21	3	0	1.5	9
CCc1ccc(OCC(=O)Nc2nnc(C3CCCC3)s2)cc1	nt	nt	nt	-7
CCOC(=O)c1sc(NC(=O)c2cccc(S(=O)(=O)N(CC)CC)c2)cc1C	10*	-9	-4.6	0
CC(C)(C)n1nnnc1C(c1cccs1)N(Cc1ccccc1)Cc1ccco1 (stereo not drawn)	9.6*	-16	-0.094	-22
CCc1sc(N(C(=O)Cc2ccccc2)c2ccccc2F)nc1-c1ccc(C)cc1	6	-11	-1.1	-4
NS(=O)(=O)c1cccc(NC(=O)COC(=O)/C(=C/c2cccs2)c2cccs2)c1	5	-27	0.29	1
CC(C)[C@H](NC(=O)C1(c2ccccc2)CCN(C(=O)OC(C)(C)C)CC1)C(=O)O	1	58*	0.49	-8
CC(=O)c1c(C)n(C)c2ccc(OC(=O)c3ccc([N+](=O)[O-])cc3)cc12	5	-1	-0.65	2
O=C(NCc1ccccc1)C1=C[C@H](c2ccc(Br)cc2)C[C@H](OCc2ccc(CO)cc2)O1	11*	-11	0.051	-5
CCC(=O)Nc1ccccc1C(=O)OCC(=O)c1ccc2ccccc2c1	10*	-12	-0.041	-11
O=c1oc2ccccc2c(O)c1/C=C1\C=Nc2ccccc21	2	46*	-0.37	-4
COc1cc2c(cc1OC)CN(C(=S)NC(=O)c1ccccc1)CC2	1	31*	0.35	-16
Cc1ccsc1C(C(=O)NC(C)(C)C)N(C(=O)c1csnn1)c1ccccc1 (stereo not drawn)	10*	-2	0.076	-4
O=C(CCn1nnnc1CN1CCOCC1)N1CCC(c2cccc(Cl)c2)C1 (stereo not drawn)	nt	nt	nt	-16
SMILES	RAM network inh	NCF1 inh	Dynein transport	p-CIP stab down
COc1ccc(CNC(=O)C2CCCN(C(=O)Nc3ccc(OC)cc3)C2)cc1 (stereo not drawn)	nt	nt	nt	-7
COc1ccc(S(=O)(=O)NCCSCc2ccccc2C)cc1Br	9.9*	11	0.62	0
Cc1ccc(C(NC(=O)C(C)C)c2cc([N+](=O)[O-])c3cccnc3c2O)cc1 (stereo not drawn)	2	-13	1	1
CC(=O)c1ccc(NC(=S)NN2C(C)CCCC2C)cc1 (stereo not drawn)	3	10	-0.16	6
Cc1ccc(NC(=O)C(C)c2cccc(C(=O)c3ccccc3)c2)cc1O (stereo not drawn)	8.8*	-20	-0.45	-6
COc1ccc(-c2noc(CN(C)C(=O)c3ccoc3C)n2)cc1	nt	nt	nt	-12
CCc1nnc(NS(=O)(=O)c2ccc(NC(=O)/C=C/C(=O)O)cc2)s1	nt	nt	nt	4
CC1=Nc2ccc(C)cc2/C1=C/c1c(N)n2c(S(=O)(=O)C(C)C)nsc2nc1=O	2	-37	-0.047	-12
Cc1[nH]c2ccccc2c1C(=O)COC(=O)c1ccc2c(=O)n3c(nc2c1)CCC3	9.1*	-25	0.28	-1
O=C(c1ccco1)N(Cc1cccc([N+](=O)[O-])c1)c1ccc(Br)cc1	9.3*	6	0.29	-20
